Reference: ChEMBL document CHEMBL3997828, “Investigation of orexin-2 selective receptor antagonists: Structural modifications resulting in dual orexin receptor antagonists” (Bioorg Med Chem Lett, 2017)
Converted amounts (≈) assume the structure as drawn. The source made the active and inactive calls. The rule behind the calls is not given here.

Columns and labels:
Homo sapiens [1] = species on record: Homo sapiens; test: Selectivity ratio of IC50 for human OX1R expressed in CHOK1 cells to IC50 for human OX2R expressed in CHOK1 cells by FLIPR assay; type: cell-based
Homo sapiens [2] = species on record: Homo sapiens; test: Selectivity ratio of Ki for human OX1R expressed in CHOK1 cell membranes to Ki for human OX2R expressed in CHOK1 cell membranes; type: cell-based
In short: (§1)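 Radioligand competition binding used membranes from CHO-K1 cells overexpressing human OX1R or OX2R. […] The selectivity ratio is OX1R Ki divided by OX2R Ki.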

[3] = target: T1, Orexin/Hypocretin receptor type 1 (Homo sapiens, UniProt O43613); test: Displacement of [3H](S)-N-(biphenyl-2-yl)-1-(2-(1-methyl-1H-benzo[d]imidazol-2-ylthio)acetyl)pyrrolidine-2-carboxamide from human OX1R expressed in CHOK1 cell membranes
T1 sequence (O43613 whole entry): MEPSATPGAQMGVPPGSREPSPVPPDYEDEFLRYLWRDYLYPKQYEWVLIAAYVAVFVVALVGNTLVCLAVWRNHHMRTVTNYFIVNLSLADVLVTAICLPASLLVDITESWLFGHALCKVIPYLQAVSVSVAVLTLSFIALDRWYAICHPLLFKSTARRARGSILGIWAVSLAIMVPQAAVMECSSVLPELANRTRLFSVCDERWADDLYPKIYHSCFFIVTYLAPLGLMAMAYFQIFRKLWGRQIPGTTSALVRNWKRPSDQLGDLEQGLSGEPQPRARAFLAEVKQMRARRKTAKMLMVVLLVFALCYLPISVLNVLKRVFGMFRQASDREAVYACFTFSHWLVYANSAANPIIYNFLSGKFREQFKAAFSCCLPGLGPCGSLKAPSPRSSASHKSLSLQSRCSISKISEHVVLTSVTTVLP
In short: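 Radioligand competition binding used membranes from CHO-K1 cells overexpressing human OX1R or OX2R. The selectivity ratio is OX1R Ki divided by OX2R Ki.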

Orexin receptor type 2 [4] = target: T2, Orexin receptor type 2 (Homo sapiens, UniProt O43614); test: Displacement of [3H](S)-N-(2-(1H-pyrrol-1-yl)phenyl)-1-(2-(1-methyl-1H-benzo[d]imidazol-2-ylthio)acetyl)pyrrolidine-2-carboxamide from human OX2R expressed in CHOK1 cell membranes; in short: as §1
T2 sequence (O43614 whole entry): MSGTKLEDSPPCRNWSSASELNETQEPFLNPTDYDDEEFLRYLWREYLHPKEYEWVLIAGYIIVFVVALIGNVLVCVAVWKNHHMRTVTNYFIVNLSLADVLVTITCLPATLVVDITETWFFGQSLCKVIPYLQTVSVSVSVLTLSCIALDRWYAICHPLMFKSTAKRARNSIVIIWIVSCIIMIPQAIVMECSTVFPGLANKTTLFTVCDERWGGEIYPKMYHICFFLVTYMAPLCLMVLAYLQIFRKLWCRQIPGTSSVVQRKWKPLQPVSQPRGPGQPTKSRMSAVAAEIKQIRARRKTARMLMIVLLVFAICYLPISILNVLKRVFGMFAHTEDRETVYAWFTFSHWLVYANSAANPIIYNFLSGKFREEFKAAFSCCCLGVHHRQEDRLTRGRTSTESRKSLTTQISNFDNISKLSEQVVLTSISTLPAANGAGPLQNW

[5] = target: T1, Orexin/Hypocretin receptor type 1; test: Antagonist activity at human OX1R expressed in CHOK1 cells assessed as reduction in orexin A-induced calcium flux preincubated followed by orexin A addition by FLIPR assays; type: functional, cell-based
[6] = Time-dependent inhibition of CYP450 (unknown origin); type: ADME; conditions: human
Orexin receptor type 2 [7] = target: T2, Orexin receptor type 2; test: Antagonist activity at human OX2R expressed in CHOK1 cells assessed as reduction in orexin A-induced calcium flux preincubated followed by orexin A addition by FLIPR assays; type: functional, cell-based
[8] = Solubility of the compound in pH 6.5 FASSIF at 0.1 mg/ml after 15 mins by reverse-phase chromatography; type: physicochemical; conditions: fasted state simulated intestinal fluid (FaSSIF)
In short: (§2)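 Compound at […] was stirred at 80 rpm in SGF (0.01 N HCl, 0.9 wt.% NaCl, pH 1.8) or FASSIF (3 mM sodium taurocholate, 0.75 mM lecithin, 100 mM NaCl, NaOH/NaH₂PO₄, pH 6.5). It was then centrifuged at 14k rpm for 15 min.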

[9] = Solubility of the compound in pH 1.8 SGF at 0.1 mg/ml after 15 mins by reverse-phase chromatography; type: physicochemical; conditions: simulated gastric fluid (SGF); in short: as §2
[10] = tested on: OX2R knockout mouse (Mus musculus); test: Sleep promoting activity in OX2R knockout mouse assessed as attenuation of active wake at 30 mg/kg, po administered in late active phase for 5 consecutive days by electroencephalogram/electromyogram analysis
Rattus norvegicus [11] = test: Sleep promoting activity in rat assessed as increase in NREM sleep at 0.5 to 3 mg/kg, po administered in mid active phase for 3 consecutive days by electroencephalogram/electromyogram analysis; type: functional, organism-based
In short: (§3)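 Rats carried implanted radio-telemetry devices for EEG/EMG polysomnography. Oral doses were 0.5 (n=16), 1 (n=14) or 3 mg/kg (n=12) versus vehicle (20% vitamin E TPGS). Dosing was at ZT18:00 (6 h after lights off) on 3 consecutive days in a balanced cross-over. Active wake, NREM and REM time was scored in 30-min bins, and all treatment days were averaged over 24 h.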

Rattus norvegicus [12] = test: Sleep promoting activity in rat assessed as increase in REM sleep at 0.5 to 3 mg/kg, po administered in mid active phase for 3 consecutive days by electroencephalogram/electromyogram analysis; type: functional, organism-based; in short: as §3
Mus musculus [13] = test: Sleep promoting activity in mouse assessed as increase in REM sleep at 30 mg/kg, po administered in late active phase for 5 consecutive days by electroencephalogram/electromyogram analysis
Rattus norvegicus [14] = test: Sleep promoting activity in po dosed rat assessed as attenuation of active wake administered in mid active phase for 3 consecutive days measured up to 2 hrs post dose by electroencephalogram/electromyogram analysis; type: functional, organism-based; in short: as §3
Mus musculus [15] = test: Sleep promoting activity in mouse assessed as increase in NREM sleep at 30 mg/kg, po administered in late active phase for 5 consecutive days by electroencephalogram/electromyogram analysis
[16] = tested on: OX2R knockout mouse (Mus musculus); test: Sleep promoting activity in OX2R knockout mouse assessed as increase in NREM sleep at 30 mg/kg, po administered in late active phase for 5 consecutive days by electroencephalogram/electromyogram analysis
Mus musculus [17] = test: Sleep promoting activity in mouse assessed as attenuation of active wake at 30 mg/kg, po administered in late active phase for 5 consecutive days measured up to 1.5 hrs post dose by electroencephalogram/electromyogram analysis
[18] = target: T3, Nuclear receptor subfamily 1 group I member 2 (Homo sapiens, UniProt O75469); test: Inhibition of PXR (unknown origin); type: ADME
T3 sequence (O75469 whole entry): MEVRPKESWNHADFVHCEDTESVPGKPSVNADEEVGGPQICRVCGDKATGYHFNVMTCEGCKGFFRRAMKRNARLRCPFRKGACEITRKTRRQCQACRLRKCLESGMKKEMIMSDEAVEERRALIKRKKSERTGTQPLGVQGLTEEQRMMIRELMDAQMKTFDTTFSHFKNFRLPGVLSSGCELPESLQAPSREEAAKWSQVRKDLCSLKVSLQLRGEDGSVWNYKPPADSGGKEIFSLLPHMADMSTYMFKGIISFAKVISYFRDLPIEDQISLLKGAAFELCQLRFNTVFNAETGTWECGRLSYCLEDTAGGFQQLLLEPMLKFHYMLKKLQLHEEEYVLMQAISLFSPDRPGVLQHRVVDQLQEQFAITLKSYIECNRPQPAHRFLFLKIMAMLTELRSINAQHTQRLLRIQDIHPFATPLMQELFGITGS

SMILES	Ratio IC50 (Homo sapiens [1])	Ratio Ki (Homo sapiens [2])	Ki [3] [nM]	Ki (Orexin receptor type 2 [4]) [nM]	IC50 [5] [nM]	further results
COC(=O)c1cccnc1S[C@@H]1CC[C@@H](C)N(C(=O)c2ccccc2-n2nccn2)C1	2	8	6.3	0.8	–	–
Cc1c(C#N)ccnc1O[C@@H]1CC[C@@H](C)N(C(=O)c2ccccc2C(F)(F)F)C1	236	373	–	–	4960	–
C[C@@H]1CC[C@@H](Nc2cc(C#N)ccn2)CN1C(=O)c1ccccc1-n1nccn1	60	319	287	0.9	1740	–
Cc1c(C#N)ccnc1O[C@@H]1CC[C@@H](C)N(C(=O)c2cccnc2-c2ccccc2)C1	180	434	–	–	4670	–
Cc1c(C#N)ccnc1O[C@@H]1CC[C@@H](C)N(C(=O)c2ccccc2-n2ncnn2)C1	596	358	–	–	4590	–
COc1ccc(C(=O)N2C[C@H](Oc3nccc(C#N)c3C)CC[C@H]2C)c(C2CC2)n1	–	–	–	–	–	TDI [6]: Active
CC(=O)Nc1ccc(-c2ccccc2)c(C(=O)N2C[C@H](Oc3nccc(C#N)c3C)CC[C@H]2C)n1	2	20	12	0.6	74	IC50 (Orexin receptor type 2 [7]): 38 nM
Cc1c(C#N)ccnc1O[C@@H]1CC[C@@H](C)N(C(=O)c2ccc(Br)nc2-n2nccn2)C1	> 345	326	–	–	> 10000	–
C[C@@H]1CC[C@@H](Oc2cc(C#N)ccn2)CN1C(=O)c1ccccc1-c1ncccn1	175	438	569	–	–	solubility at 0.25 h [8]: 660 µg/mL (≈ 1650 µM); solubility at 0.25 h [9]: 680 µg/mL (≈ 1700 µM)
COc1ccc(C(=O)N2C[C@H](Oc3nccc(C#N)c3C)CC[C@H]2C)c(SC)n1	> 455	1260	–	–	> 10000	TDI [6]: Active
C[C@@H]1CC[C@@H](Sc2cc(C#N)ccn2)CN1C(=O)c1ccccc1-n1nccn1	109	191	324	1.7	–	IC50 (Orexin receptor type 2 [7]): 13 nM
COC(=O)c1cccnc1O[C@@H]1CC[C@@H](C)N(C(=O)c2ccccc2-n2nccn2)C1	9	26	66	2.5	309	IC50 (Orexin receptor type 2 [7]): 35 nM
COC(=O)c1c(C#N)ccnc1O[C@@H]1CC[C@@H](C)N(C(=O)c2ccccc2-n2nccn2)C1	39	112	–	0.5	–	–
Cc1c(C#N)ccnc1O[C@@H]1CC[C@@H](C)N(C(=O)c2ccccc2C2CC2)C1	193	741	–	–	1740	–
COC(=O)c1cccnc1N[C@@H]1CC[C@@H](C)N(C(=O)c2ccccc2-n2nccn2)C1	2	30	12	0.4	69	–
C[C@@H]1CC[C@@H](Oc2nccc3c2C(=O)OC3(C)C)CN1C(=O)c1ccccc1-n1nccn1	414	379	834	2.2	–	–
Cc1c(C#N)ccnc1O[C@@H]1CC[C@@H](C)N(C(=O)c2ccccc2-n2nccn2)C1	125	285	–	–	996	–
C[C@@H]1CC[C@@H](Oc2cc(C#N)ccn2)CN1C(=O)c1ccccc1-n1nccn1	295 to 356	518	–	–	3200 to 3830	Activity [10]: inactive; Activity (Rattus norvegicus [11]): Active; Activity (Rattus norvegicus [12]): Active; Activity (Mus musculus [13]): Active; Activity (Rattus norvegicus [14]): Dose-dependent effect; Activity (Mus musculus [15]): Active; IC50 (Orexin receptor type 2 [7]): 9 to 13 nM; Activity [16]: inactive; solubility at 0.25 h [8]: 13.5 µg/mL (≈ 34.8 µM); solubility at 0.25 h [9]: 13.7 µg/mL (≈ 35.3 µM); Activity (Mus musculus [17]): Active
Cc1c(C#N)ccnc1O[C@@H]1CC[C@@H](C)N(C(=O)c2ccccc2N2CCCC2)C1	107	232	–	–	3100	TDI [6]: Active
CCOc1ccccc1C(=O)N1C[C@H](Oc2nccc(C#N)c2C)CC[C@H]1C	350	849	–	–	2100	inhibition (INH) [18]: Active
CC(=O)Nc1cc(C(=O)N2C[C@H](Oc3nccc(C#N)c3C)CC[C@H]2C)c(-c2ccccc2)cn1	2	14	10	0.7	71	IC50 (Orexin receptor type 2 [7]): 38 nM
COC(=O)c1ccnc(O[C@@H]2CC[C@@H](C)N(C(=O)c3ccccc3-n3nccn3)C2)c1	82	80	–	–	–	–
COc1ccc(C(=O)N2C[C@H](Oc3nccc(C#N)c3C)CC[C@H]2C)c(-n2nccn2)c1	–	–	–	–	–	inhibition (INH) [18]: Active
COc1ccc(C(=O)N2C[C@H](Oc3nccc(C#N)c3C)CC[C@H]2C)c(-n2nccn2)n1	282	1190	–	–	5930	inhibition (INH) [18]: Active
